Test results reported in ChEMBL document CHEMBL2434966, “Novel N-4-piperazinyl-ciprofloxacin-chalcone hybrids: synthesis, physicochemical properties, anticancer and topoisomerase I and II inhibitory activity” (Eur J Med Chem, 2013).

Experiments:
[1] = molecular target: T1, DNA topoisomerase 1 (Homo sapiens) (UniProt P11387); assay: Inhibition of human recombinant topoisomerase 1-mediated relaxation of supercoiled pBR322 DNA at 100 uM after 30 mins by agarose gel electrophoresis relative to control
T1 sequence (whole entry): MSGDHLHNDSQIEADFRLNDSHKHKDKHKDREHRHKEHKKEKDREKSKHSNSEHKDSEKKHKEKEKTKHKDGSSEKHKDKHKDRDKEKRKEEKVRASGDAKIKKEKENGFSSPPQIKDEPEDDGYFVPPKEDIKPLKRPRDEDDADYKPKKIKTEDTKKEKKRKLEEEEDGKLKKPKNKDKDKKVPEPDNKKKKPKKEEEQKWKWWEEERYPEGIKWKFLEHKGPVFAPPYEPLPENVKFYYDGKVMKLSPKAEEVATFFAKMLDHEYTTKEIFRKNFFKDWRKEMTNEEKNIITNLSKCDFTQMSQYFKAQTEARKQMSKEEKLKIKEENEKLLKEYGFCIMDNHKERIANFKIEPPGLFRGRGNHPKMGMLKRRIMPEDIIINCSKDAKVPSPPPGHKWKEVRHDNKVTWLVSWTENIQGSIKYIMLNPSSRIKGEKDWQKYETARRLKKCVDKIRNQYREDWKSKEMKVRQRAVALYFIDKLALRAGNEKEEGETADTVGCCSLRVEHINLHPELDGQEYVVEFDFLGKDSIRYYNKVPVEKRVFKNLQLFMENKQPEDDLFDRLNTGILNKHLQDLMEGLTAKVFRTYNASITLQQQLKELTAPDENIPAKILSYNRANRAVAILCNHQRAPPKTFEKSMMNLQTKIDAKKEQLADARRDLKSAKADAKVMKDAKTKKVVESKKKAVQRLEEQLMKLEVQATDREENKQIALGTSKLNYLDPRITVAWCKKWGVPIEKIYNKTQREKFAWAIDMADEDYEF
Outline: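 Recombinant human topo I (0.4 units) with 100 ng supercoiled pBR322, 37 °C for 30 min in Tris-HCl pH 7.9, 150 mM NaCl, 0.1% BSA, 1 mM spermidine, 5% glycerol. Compounds came from 20 mM DMSO stocks, with matched DMSO in the enzyme-only control. Stopped with sarcosyl; 1% agarose/TAE gel, ethidium stain, UV densitometry. Camptothecin was the positive control.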

BT-549 [2] = assay: Growth inhibition of human BT549 cells after 48 hrs by sulforhodamine B assay; type: functional; conditions: BT-549, 48 h
Outline: (§1)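 NCI 60-panel five-dose test at 10-fold dilutions, 10^-4 to 10^-8 M, with 48 h continuous exposure and SRB protein read-out. Percent growth derived from time-zero, untreated-control and treated absorbances. GI50 is the concentration where [(Ti-Tz)/(C-Tz)]×100 = 50. TGI is taken at Ti = Tz. LC50 is taken at [(Ti-Tz)/Tz]×100 = -50.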

CAKI-1 [3] = assay: Growth inhibition of human CAKI-1 cells after 48 hrs by sulforhodamine B assay; type: functional; conditions: CAKI-1, 48 h; outline: as §1
A498 = assay: Growth inhibition of human A498 cells after 48 hrs by sulforhodamine B assay; type: functional; conditions: A498, 48 h; outline: as §1
[4] = Growth inhibition of human NCI-ADR-RES cells after 48 hrs by sulforhodamine B assay; type: functional; conditions: for CC50: read-out: LC50 (the source's name)
Outline: (§2)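 NCI five-dose screen on the full 60-cell-line panel. Cells were given 10-fold dilutions from 10^-4 to 10^-8 M with continuous 48 h exposure, and growth was read by SRB staining. Percent growth was taken from time-zero, control and treated absorbances. GI50, TGI and LC50 were then derived, the GI50 being the concentration that gives a 50% lower net protein increase than control.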

RPMI-8226 = assay: Growth inhibition of human RPMI8226 cells after 48 hrs by sulforhodamine B assay; type: functional; conditions: RPMI-8226, 48 h; for CC50: read-out: LC50 (the source's name); outline: as §2
BT-549 [5] = assay: Growth inhibition of human BT549 cells assessed as cell growth at 10^-5 M after 48 hrs by sulforhodamine B assay; type: functional; conditions: BT-549, 48 h, read-out: Activity
Outline: (§3)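 NCI 60-cell-line primary screen. Single concentration of 10^-5 M, 48 h incubation. End point by sulforhodamine B protein staining read spectrophotometrically. Reported as percent growth of treated cells relative to untreated control cells.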

UO-31 = assay: Growth inhibition of human UO31 cells assessed as cell growth at 10^-5 M after 48 hrs by sulforhodamine B assay; type: functional; conditions: UO-31, 48 h, read-out: Activity
Outline: (§4)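 NCI primary one-dose screen: single concentration of 10^-5 M added to culture, 48 h incubation, SRB protein-dye endpoint. Percent growth of treated cells measured spectrophotometrically against untreated controls.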

CAKI-1 [6] = assay: Growth inhibition of human CAKI-1 cells assessed as cell growth at 10^-5 M after 48 hrs by sulforhodamine B assay; type: functional; conditions: CAKI-1, 48 h, read-out: Activity; outline: as §3
SK-OV-3 = assay: Growth inhibition of human SKOV3 cells assessed as cell growth at 10^-5 M after 48 hrs by sulforhodamine B assay; type: functional; conditions: SK-OV-3, 48 h, read-out: Activity
Outline: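 NCI 60-cell-line primary one-dose screen. Cells were exposed to a single 10^-5 M concentration for 48 h. The end point was sulforhodamine B protein staining, read spectrophotometrically. Results are reported as percent growth of treated cells relative to untreated control cells.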

UACC-257 = assay: Growth inhibition of human UACC257 cells assessed as cell growth at 10^-5 M after 48 hrs by sulforhodamine B assay; type: functional; conditions: UACC-257, 48 h, read-out: Activity; outline: as §4
M14 = assay: Growth inhibition of human M14 cells assessed as cell growth at 10^-5 M after 48 hrs by sulforhodamine B assay; type: functional; conditions: M14, 48 h, read-out: Activity; outline: as §3
SNB-75 = assay: Growth inhibition of human SNB75 cells assessed as cell growth at 10^-5 M after 48 hrs by sulforhodamine B assay; type: functional; conditions: SNB-75, 48 h, read-out: Activity; outline: as §4
KM12 = assay: Growth inhibition of human KM12 cells assessed as cell growth at 10^-5 M after 48 hrs by sulforhodamine B assay; type: functional; conditions: KM12, 48 h, read-out: Activity; outline: as §3
HT-29 = assay: Growth inhibition of human HT-29 cells assessed as cell growth at 10^-5 M after 48 hrs by sulforhodamine B assay; type: functional; conditions: HT-29, 48 h, read-out: Activity; outline: as §3
COLO 205 = assay: Growth inhibition of human COLO205 cells assessed as cell growth at 10^-5 M after 48 hrs by sulforhodamine B assay; type: functional; conditions: COLO 205, 48 h, read-out: Activity; outline: as §3
CCRF-CEM = assay: Growth inhibition of human CCRF-CEM cells assessed as cell growth at 10^-5 M after 48 hrs by sulforhodamine B assay; type: functional; conditions: read-out: Activity; outline: as §3

In the case of `O=C(CN1CCN(c2cc3c(cc2F)c(=O)c(C(=O)O)cn3C2CC2)CC1)Nc1ccc(C(=O)/C=C/c2ccccc2)cc1`, the inhibition [1] was 57.2%, the GI50 (BT-549 [2]) was 3560 nM and the LC50 (concentration giving 50% net cell kill) (BT-549 [2]) was > 100 µM. For the same molecule, the TGI (BT-549 [2]) was > 100000 nM, the GI50 (CAKI-1 [3]) was 1760 nM and the LC50 (concentration killing 50% of starting cells) (CAKI-1 [3]) was > 100 µM. For the same molecule, the TGI (CAKI-1 [3]) was 5.32 µM, the GI50 (A498) was 1280 nM and the LC50 (concentration killing 50% of starting cells) (A498) was > 100 µM. For the same molecule, the TGI (A498) was 7.37 µM, the GI50 [4] was 9.75 µM and the TGI [4] was > 100 µM. For the same molecule, the CC50 [4] was > 100 µM, the GI50 (RPMI-8226) was 2520 nM and the TGI (RPMI-8226) was 6.73 µM. For the same molecule, the CC50 (RPMI-8226) was > 100 µM, the growth at 10 µM (BT-549 [5]) was 9.61% and the growth at 10 µM (UO-31) was 45%. The growth at 10 µM (CAKI-1 [6]) was 73.1%, the growth at 10 µM (SK-OV-3) was 93.6% and the growth at 10 µM (UACC-257) was 61.1%. The growth at 10 µM (M14) was 31.9%, the growth at 10 µM (SNB-75) was 61.8% and the growth at 10 µM (KM12) was 25.3%. For the same molecule, the growth at 10 µM (HT-29) was 11.4%, the growth at 10 µM (COLO 205) was 108% and the growth at 10 µM (CCRF-CEM) was 15.2%.
`COc1cc(/C=C/C(=O)c2ccc(NC(=O)CN3CCN(c4cc5c(cc4F)c(=O)c(C(=O)O)cn5C4CC4)CC3)cc2)cc(OC)c1OC` gave an inhibition [1] of 67.4%, a GI50 (BT-549 [2]) of 300 nM and an LC50 (concentration giving 50% net cell kill) (BT-549 [2]) of 6.98 µM. The TGI (BT-549 [2]) was 1170 nM, the GI50 (CAKI-1 [3]) was 1130 nM and the LC50 (concentration killing 50% of starting cells) (CAKI-1 [3]) was > 100 µM. The TGI (CAKI-1 [3]) was > 100 µM, the GI50 (A498) was 360 nM and the LC50 (concentration killing 50% of starting cells) (A498) was 5.47 µM. The TGI (A498) was 1.8 µM, the GI50 [4] was 57.6 µM and the TGI [4] was > 100 µM. For the same molecule, the CC50 [4] was > 100 µM, the GI50 (RPMI-8226) was 290 nM and the TGI (RPMI-8226) was 0.77 µM. For the same molecule, the CC50 (RPMI-8226) was > 100 µM, the growth at 10 µM (BT-549 [5]) was -86.7% and the growth at 10 µM (UO-31) was 2.96%. For the same molecule, the growth at 10 µM (CAKI-1 [6]) was 57.2%, the growth at 10 µM (SK-OV-3) was 33.3% and the growth at 10 µM (UACC-257) was 30.8%. For the same molecule, the growth at 10 µM (M14) was -14.1%, the growth at 10 µM (SNB-75) was 76.6% and the growth at 10 µM (KM12) was -65.1%. For the same molecule, the growth at 10 µM (HT-29) was -3.37%, the growth at 10 µM (COLO 205) was -12.8% and the growth at 10 µM (CCRF-CEM) was -13.7%.
